Bioassay records (PubChem BioAssay)
CR mimetic SO = yeast age-related superoxide inhibition as caloric restriction mimetic. S. cerevisiae aged cells, superoxide DHE fluorescence; active compounds read low. actives 0.18% (n = 330,000). superoxide response (% of plate mean), % at 10 µM;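 active = superoxide response under a set limit, about three screen SD below normal, cut at about 65% in these data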;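 note: yeast aged for seven days with compound at 30 °C before DHE staining; 100% = average MFI of all compound-treated wells on the plate with controls excluded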
HIF activator = HIF pathway transcriptional activation. actives 0.32% (n = 300,000). AID 1910. U2OS HRE-luciferase reporter, luminescence; normalized: DMSO 0%, desferrioxamine 100%. activation, % at 7.5 µM (by protocol);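 active = mean activation of at least 10% of the iron chelator positive control signal, with at least half of replicates also reaching 10%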
T cruzi repl = T. cruzi replication inhibition. T. cruzi beta-gal in NIH3T3, luminescence, 90 h. inhibition, % (test concentration not listed). actives 1.4% (n = 300,000). AID 1885;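 active = mean inhibition across valid replicates above about 55%, limit read from the data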;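 note: signal also drops with host cell toxicity which is not excluded here; 0% = plate median of DMSO wells and 100% = zero luminescence signal; higher percent means less beta-gal luminescence so fewer parasites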
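Material: NIH/3T3 host cells with β-galactosidase reporter T. cruzi; Input: 5,000 host fibroblasts per well; Medium: DMEM, 2% fetal bovine serum; Compound: 50 nL DMSO compound solution per well; Schedule: 3 h host attachment, then at least 90 h co-culture; Detection: luminescent β-galactosidase signal after 60 min lysis.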
V-ATPase pHluor = alters yeast V-ATPase proton transport. actives 0.37% (n = 350,000). response, % at 10 µM. AID 504577. S. cerevisiae, pHLuorin cytosolic pH fluorescence; in the data active = response mostly above about 7.3%, no sharp cut-off; inactive = mostly below about 5.4%; note: actives read high
AI-2 QS mod = modulates the Vibrio harveyi AI-2 quorum sensing system; actives 0.4% (n = 300,000); activity change, % at 7.5 µM; Vibrio harveyi JMH597 AI-2 luminescence/OD600 ratio, 9 h; active compounds read low; strain lacks LuxN and CqsS sensors; 0 = neutral-control median; in the data active = activity change below about -75%, passing the limit was not always enough;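 note: luminescence divided by OD600 gain over 9 h not by final OD600 alone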
NRP1-CendR mod = alters CendR peptide binding to human NRP-1; FAM-RPARPAR peptide binding to NRP-1, fluorescence polarization; actives 0.85% (n = 360,000); O14786; inhibition, % at 25 µM;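 active = inhibition or corrected inhibition above about 18%, plus a signal ratio from 0.5 to 1.5, limit read from the data, passing the limit was not always enough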
Target sequence (O14786 whole entry, looked up): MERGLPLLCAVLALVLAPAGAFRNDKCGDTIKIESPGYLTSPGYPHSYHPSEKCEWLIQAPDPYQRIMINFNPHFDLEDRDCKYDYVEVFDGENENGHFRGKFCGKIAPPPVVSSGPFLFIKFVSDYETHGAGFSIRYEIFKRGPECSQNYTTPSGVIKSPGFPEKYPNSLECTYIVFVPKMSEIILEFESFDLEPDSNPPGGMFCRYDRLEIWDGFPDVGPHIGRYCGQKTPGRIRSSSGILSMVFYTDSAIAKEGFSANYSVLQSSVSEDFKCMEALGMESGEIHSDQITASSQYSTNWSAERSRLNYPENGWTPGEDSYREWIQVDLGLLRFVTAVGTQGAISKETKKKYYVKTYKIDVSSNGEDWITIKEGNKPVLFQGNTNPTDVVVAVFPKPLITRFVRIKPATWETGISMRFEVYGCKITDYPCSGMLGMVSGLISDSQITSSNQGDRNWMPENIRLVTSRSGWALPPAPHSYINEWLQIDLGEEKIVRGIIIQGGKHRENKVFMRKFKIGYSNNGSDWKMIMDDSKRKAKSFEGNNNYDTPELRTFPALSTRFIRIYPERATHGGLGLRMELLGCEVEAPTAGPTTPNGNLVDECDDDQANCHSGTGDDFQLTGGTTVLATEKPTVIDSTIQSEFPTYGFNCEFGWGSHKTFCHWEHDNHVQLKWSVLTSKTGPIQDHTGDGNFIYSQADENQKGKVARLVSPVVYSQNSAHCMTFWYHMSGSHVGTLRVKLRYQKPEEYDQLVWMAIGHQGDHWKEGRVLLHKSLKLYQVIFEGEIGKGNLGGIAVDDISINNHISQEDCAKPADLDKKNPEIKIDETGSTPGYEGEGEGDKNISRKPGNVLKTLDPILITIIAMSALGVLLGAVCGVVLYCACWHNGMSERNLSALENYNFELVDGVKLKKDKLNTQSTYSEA
Active calls of the source: *. Hits are enriched below; roughly 3% of the tested compounds scored in any of these assays.

Screening COc1cc(/C=C/c2ccc3cccc(O)c3n2)cc(OC)c1OC returned CR mimetic SO 110.5, HIF activator 4.1, T cruzi repl 45.3, V-ATPase pHluor -1.0, AI-2 QS mod 21.3 and NRP1-CendR mod -7.3.
Cc1cc(C(=O)COC(=O)Cc2n[nH]c(=O)c3ccccc23)c(C)n1-c1ccc2c(c1)OCCO2 was read as CR mimetic SO 92.2, HIF activator -1.0, T cruzi repl 69.0*, V-ATPase pHluor 2.7, AI-2 QS mod 24.3 and NRP1-CendR mod 5.5.
For COc1ccc2cc3cc(C(=O)Nc4ccccc4N4CCN(C)CC4)oc3nc2c1 the results were CR mimetic SO 106.6, HIF activator -1.5, T cruzi repl 67.2*, V-ATPase pHluor 1.2, AI-2 QS mod 16.2 and NRP1-CendR mod -3.4.
`Cc1c(NC(=S)NC(=O)COc2ccccc2)c(=O)n(-c2ccccc2)n1C` gave CR mimetic SO 76.4, HIF activator -0.2, T cruzi repl -7.6, V-ATPase pHluor -0.5, AI-2 QS mod 23.2 and NRP1-CendR mod 0.3.
CN(c1ccccc1)c1nc(-n2ccnc2)nc(-n2ccnc2)n1 was read as CR mimetic SO 112.0, HIF activator -0.9, T cruzi repl 26.1, V-ATPase pHluor 0.6, AI-2 QS mod 40.5 and NRP1-CendR mod -1.3.
For Cc1cccc(C)c1NC(=O)CN(C)C(=O)c1ccc2c(=O)n3c(nc2c1)CCC3 the results were CR mimetic SO 65.4*, V-ATPase pHluor -6.6 and NRP1-CendR mod 15.7.
CN(C1=C(NC(=O)c2ccccc2)C(=O)c2ccccc2C1=O)C1CCS(=O)(=O)C1 (centres undefined) was read as CR mimetic SO 173.3, HIF activator 1.2, T cruzi repl 37.3, V-ATPase pHluor 7.0, AI-2 QS mod 46.3 and NRP1-CendR mod 44.9*.
For Cc1ccc(S(=O)(=O)N2CCOCC2)cc1C(=O)Nc1ccc(C(N)=O)cc1 the results were CR mimetic SO 106.7, HIF activator 0.7, T cruzi repl 7.4, V-ATPase pHluor 16.0*, AI-2 QS mod 61.7 and NRP1-CendR mod 6.2.
`Cc1nc(NC(=O)c2ccco2)sc1-c1csc(Nc2ccc(Cl)cc2Cl)n1` gave CR mimetic SO 98.7, HIF activator 0.2, T cruzi repl 59.1*, V-ATPase pHluor -0.4, AI-2 QS mod 29.6 and NRP1-CendR mod -8.6.
Screening CC(OC(=O)CCN1C(=O)C2CC=CCC2C1=O)C(=O)Nc1cccc(C#N)c1 (centres undefined) returned CR mimetic SO 100.5, HIF activator 0.9, T cruzi repl -3.6, V-ATPase pHluor -2.5, AI-2 QS mod 18.1 and NRP1-CendR mod -0.8.
CNC(=S)N1N=C(c2ccc(OC)cc2)CC1c1ccc(N(C)C)cc1 (centres undefined) was read as CR mimetic SO 94.3, HIF activator 0.5, T cruzi repl 17.2, V-ATPase pHluor 0.0, AI-2 QS mod 28.7 and NRP1-CendR mod -0.2.
`Cc1c(C(=O)Nc2cc(S(=O)(=O)N3CCOCC3)ccc2N2CCOCC2)oc2ccccc12` gave CR mimetic SO 103.5, HIF activator -0.7, T cruzi repl 74.7*, V-ATPase pHluor -0.4, AI-2 QS mod 0.1 and NRP1-CendR mod 2.3.
`CSc1cccc(CN2CCN(CCc3ccccc3)C(CCO)C2)c1` (centres undefined) gave CR mimetic SO 124.7, HIF activator -0.3, T cruzi repl 19.2, V-ATPase pHluor 0.4, AI-2 QS mod 35.0 and NRP1-CendR mod 4.6.
`Cc1ccccc1N(C(=O)c1ccccn1)C(C(=O)NCc1ccccc1)c1cccnc1` (centres undefined) gave CR mimetic SO 105.8, HIF activator -0.1, T cruzi repl 8.5, V-ATPase pHluor -1.0, AI-2 QS mod 9.6 and NRP1-CendR mod 6.4.
COc1ccc(Cc2c(-c3ccc(C)cc3)nc3c(C)cc(Br)cn23)c(C)c1 was read as NRP1-CendR mod -34.2.
Screening Cc1c(C(=O)N2CCN(S(=O)(=O)c3cccs3)CC2)oc2ccc(F)cc12 returned CR mimetic SO 97.0, V-ATPase pHluor 0.8 and NRP1-CendR mod -1.9.
`O=c1cc(-c2c(O)c3ccccc3n(Cc3ccccc3)c2=O)[nH][nH]1` gave CR mimetic SO 71.6, HIF activator 0.0, T cruzi repl 4.5, V-ATPase pHluor -2.3, AI-2 QS mod 19.0 and NRP1-CendR mod -11.1.
For N=c1c2c(n(Cc3ccc(F)cc3)c3c1CCC3)CCCC2 the results were CR mimetic SO 95.7, HIF activator -0.8, T cruzi repl 63.3*, V-ATPase pHluor -1.8, AI-2 QS mod 15.1 and NRP1-CendR mod 24.5*.
Screening COc1ccc(/C=C/c2cc(-c3ccc(C)cc3)o[n+]2C)cc1 returned CR mimetic SO 104.0, HIF activator 0.4, T cruzi repl 59.0*, V-ATPase pHluor 0.5, AI-2 QS mod 16.9 and NRP1-CendR mod -11.9.
`CC(C)N(CC(=O)Nc1ccc(Cl)cc1C(F)(F)F)C(=O)CCl` gave CR mimetic SO 94.0, HIF activator -0.3, T cruzi repl 82.6*, V-ATPase pHluor -2.5, AI-2 QS mod 16.2 and NRP1-CendR mod 21.2.
`CCCSc1nsc(NC(=O)CCC)n1` gave CR mimetic SO 78.8, HIF activator 1.5, T cruzi repl 56.4*, V-ATPase pHluor 0.5, AI-2 QS mod 30.7 and NRP1-CendR mod 11.8.
CCC(C(=O)OCC(=O)Nc1ccc(SC(F)F)cc1)c1ccccc1 (centres undefined) was read as HIF activator 0.0, T cruzi repl 58.5*, V-ATPase pHluor 2.7, AI-2 QS mod -88.6* and NRP1-CendR mod 14.1.
C/C(=N\NC(=O)CN1CCCCC1)c1ccccc1O was read as CR mimetic SO 106.3, HIF activator 12.7*, T cruzi repl -5.6, V-ATPase pHluor -2.5, AI-2 QS mod -10.6 and NRP1-CendR mod -1.4.
For CCOc1cnc(-c2c(-c3c(Cl)cccc3Cl)noc2C)o1 the results were CR mimetic SO 83.9, HIF activator -0.3, T cruzi repl 6.8, V-ATPase pHluor -2.3, AI-2 QS mod 7.8 and NRP1-CendR mod 27.1*.
`Cc1cc(C(=O)O)ccc1-n1c(C)cc(/C=C2\SC(=O)NC2=O)c1C` gave CR mimetic SO 95.2, HIF activator -1.4, T cruzi repl -9.0, V-ATPase pHluor -1.5, AI-2 QS mod 29.6 and NRP1-CendR mod -47.6.
CCOc1ccc(OCC)c(NC(=O)CN2CCN(c3cc(C)ccc3C)CC2)c1 was read as CR mimetic SO 84.0, HIF activator 0.0, T cruzi repl 70.1*, V-ATPase pHluor -3.5, AI-2 QS mod 17.1 and NRP1-CendR mod 8.1.
